Test results published in ChEMBL document CHEMBL1146021, “Calcium channel antagonists discovered by a multidisciplinary approach” (J Med Chem, 2006).
Each block holds one compound with its values, some of them ahead of it. Active and inactive are the calls of the source.

What was measured:
[1] = species on record: Cavia porcellus; assay: Vasorelaxant activity assessed as inhibition of calcium-induced contraction of potassium ion-depolarized guinea pig aortic strips; format: functional; conditions: Aorta
Method in brief: (§1)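 Helicoidal guinea-pig aortic strips in aerated PSS at 35 °C, contracted with 80 mM KCl (K+ substituted for Na+). At plateau (about 45 min), compounds added cumulatively at 0.1-500 μM in DMSO vehicle. Relaxation measured isometrically. IC50 by Probit analysis, n = 6-8.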

[2] = species on record: Cavia porcellus; assay: Negative inotropic activity in guinea pig left atrium; format: functional; conditions: Cardiac atrium
Method in brief: (§2)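 Guinea-pig left atria driven at 1 Hz (0.6-0.8 ms pulses, about 50% threshold voltage) in PSS, 35 °C, pH 7.4, 95% O2/5% CO2. Isometric tension recorded. Cumulative concentrations 0.01-100 μM in DMSO (≤0.3%), each to steady state. Percent decrease in developed tension, n = 4-6. EC50 by Probit analysis.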

[3] = species on record: Cavia porcellus; assay: Negative inotropic activity in guinea pig left atrium at 10 uM; format: functional, Cardiac atrium; method in brief: as §2
[4] = species on record: Cavia porcellus; assay: Negative chronotropic activity in guinea pig right atrium at 10 uM; format: functional, Cardiac atrium
Method in brief: (§3)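 Spontaneously beating guinea-pig right atria in PSS, 35 °C, pH 7.4, 95% O2/5% CO2. Cumulative concentrations 0.01-100 μM in DMSO (≤0.3% in bath), each to steady state. Rate decrease taken as percent of control (pretreatment 170-195 beats/min), n = 6-8. EC30 by Probit analysis.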

[5] = species on record: Cavia porcellus; assay: Vasorelaxant activity assessed as inhibition of calcium-induced contraction of potassium ion-depolarized guinea pig aortic strips at 100 uM; format: functional, Aorta; set-up: scale not given: the % may be the effect or the level left; method in brief: as §1
[6] = species on record: Cavia porcellus; assay: Vasorelaxant activity assessed as inhibition of calcium-induced contraction of potassium ion-depolarized guinea pig aortic strips at 50 uM; format: functional, Aorta; set-up: scale not given: the % may be the effect or the level left; method in brief: as §1
[7] = species on record: Cavia porcellus; assay: Negative inotropic activity in guinea pig left atrium at 50 uM; format: functional, Cardiac atrium; method in brief: as §2
[8] = species on record: Cavia porcellus; assay: Negative chronotropic activity in guinea pig right atrium at 5 uM; format: functional, Cardiac atrium; method in brief: as §3
[9] = species on record: Cavia porcellus; assay: Negative chronotropic activity in guinea pig right atrium at 50 uM; format: functional, Cardiac atrium; method in brief: as §3
[10] = species on record: Cavia porcellus; assay: Negative inotropic activity in guinea pig left atrium at 500 uM; format: functional, Cardiac atrium
[11] = species on record: Cavia porcellus; assay: Negative chronotropic activity in guinea pig right atrium at 500 uM; format: functional, Cardiac atrium
[12] = species on record: Cavia porcellus; assay: Negative inotropic activity in guinea pig left atrium at 100 uM; format: functional, Cardiac atrium; conditions: in the assay text read “50 uM” for “100 uM”; method in brief: as §2
[13] = species on record: Cavia porcellus; assay: Antagonist activity against calcium channel assessed as inhibition of carbachol-induced tonic contraction of guinea pig ileum longitudinal smooth muscle; format: functional
Method in brief: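 Guinea-pig ileum longitudinal smooth muscle segments (2 cm), 300-400 mg resting tension, 37 °C, oxygenated Hepes-buffered PSS at pH 7.4, equilibrated 1 h. Two control carbachol curves run 30 min apart. Test agent (10 μM) added 30 min before the carbachol curve. Isometric inhibition expressed as percent of control.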

[14] = species on record: Cavia porcellus; assay: Negative inotropic activity in guinea pig left ventricular papillary muscle; format: functional; conditions: Muscle tissue
[15] = species on record: Cavia porcellus; assay: Cardiac activity in guinea pig heart measured as decrease in coronary perfusion pressure at 1 uM relative to control; format: functional; set-up: scale not given: the % may be the effect or the level left
Method in brief: (§4)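 Langendorff-perfused isolated hearts from female guinea-pigs (300-400 g). Compounds given cumulatively at 0.001-1 μM, each step held to steady state (about 30 min). Read-outs: surface ECG (PR interval, heart rate), intraventricular balloon +(dP/dt)max and coronary perfusion pressure. Results given as percent change from basal at 1 μM, mean ± SEM.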

[16] = species on record: Cavia porcellus; assay: Cardiac activity in guinea pig heart measured as prolongation of atrioventricular conduction time at 1 uM relative to control; format: functional; method in brief: as §4
[17] = species on record: Cavia porcellus; assay: Negative inotropic activity in guinea pig left ventricular papillary muscle at 50 uM; format: functional, Muscle tissue
[18] = species on record: Cavia porcellus; assay: Antagonist activity against calcium channel assessed as inhibition of calcium-induced contraction of potassium ion-depolarized guinea pig ileum longitudinal smooth muscle at 50 uM; format: functional; set-up: scale not given: the % may be the effect or the level left
Method in brief: (§5)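 Guinea-pig ileum longitudinal smooth muscle segments (2 cm) held at 300-400 mg resting tension, 37 °C, in oxygenated (100% O2) Hepes-buffered PSS at pH 7.4. Isometric contraction recorded. Inhibition expressed as percentage of control. Probit log concentration–response analysis, n = 6-8.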

[19] = species on record: Cavia porcellus; assay: Cardiac activity in guinea pig heart measured as decrease in left ventricular pressure at 1 uM relative to control; format: functional; set-up: scale not given: the % may be the effect or the level left; method in brief: as §4
[20] = species on record: Cavia porcellus; assay: Negative chronotropic activity in guinea pig right atrium; format: functional; conditions: Cardiac atrium; method in brief: as §3
[21] = species on record: Cavia porcellus; assay: Antagonist activity against calcium channel assessed as inhibition of calcium-induced contraction of potassium ion-depolarized guinea pig ileum longitudinal smooth muscle; format: functional; method in brief: as §5
[22] = species on record: Cavia porcellus; assay: Cardiac activity in guinea pig heart measured as decrease in heart rate at 1 uM by ECG relative to control; format: functional; set-up: scale not given: the % may be the effect or the level left; method in brief: as §4
[23] = biological target: Voltage-dependent L-type calcium channel subunit alpha-1C (Rattus norvegicus, UniProt P22002); assay: Inhibition of [3H]diltiazem binding to Sprague-Dawley rat cardiomyocytes
Sequence of Voltage-dependent L-type calcium channel subunit alpha-1C (P22002 whole entry, the tested form may be a part): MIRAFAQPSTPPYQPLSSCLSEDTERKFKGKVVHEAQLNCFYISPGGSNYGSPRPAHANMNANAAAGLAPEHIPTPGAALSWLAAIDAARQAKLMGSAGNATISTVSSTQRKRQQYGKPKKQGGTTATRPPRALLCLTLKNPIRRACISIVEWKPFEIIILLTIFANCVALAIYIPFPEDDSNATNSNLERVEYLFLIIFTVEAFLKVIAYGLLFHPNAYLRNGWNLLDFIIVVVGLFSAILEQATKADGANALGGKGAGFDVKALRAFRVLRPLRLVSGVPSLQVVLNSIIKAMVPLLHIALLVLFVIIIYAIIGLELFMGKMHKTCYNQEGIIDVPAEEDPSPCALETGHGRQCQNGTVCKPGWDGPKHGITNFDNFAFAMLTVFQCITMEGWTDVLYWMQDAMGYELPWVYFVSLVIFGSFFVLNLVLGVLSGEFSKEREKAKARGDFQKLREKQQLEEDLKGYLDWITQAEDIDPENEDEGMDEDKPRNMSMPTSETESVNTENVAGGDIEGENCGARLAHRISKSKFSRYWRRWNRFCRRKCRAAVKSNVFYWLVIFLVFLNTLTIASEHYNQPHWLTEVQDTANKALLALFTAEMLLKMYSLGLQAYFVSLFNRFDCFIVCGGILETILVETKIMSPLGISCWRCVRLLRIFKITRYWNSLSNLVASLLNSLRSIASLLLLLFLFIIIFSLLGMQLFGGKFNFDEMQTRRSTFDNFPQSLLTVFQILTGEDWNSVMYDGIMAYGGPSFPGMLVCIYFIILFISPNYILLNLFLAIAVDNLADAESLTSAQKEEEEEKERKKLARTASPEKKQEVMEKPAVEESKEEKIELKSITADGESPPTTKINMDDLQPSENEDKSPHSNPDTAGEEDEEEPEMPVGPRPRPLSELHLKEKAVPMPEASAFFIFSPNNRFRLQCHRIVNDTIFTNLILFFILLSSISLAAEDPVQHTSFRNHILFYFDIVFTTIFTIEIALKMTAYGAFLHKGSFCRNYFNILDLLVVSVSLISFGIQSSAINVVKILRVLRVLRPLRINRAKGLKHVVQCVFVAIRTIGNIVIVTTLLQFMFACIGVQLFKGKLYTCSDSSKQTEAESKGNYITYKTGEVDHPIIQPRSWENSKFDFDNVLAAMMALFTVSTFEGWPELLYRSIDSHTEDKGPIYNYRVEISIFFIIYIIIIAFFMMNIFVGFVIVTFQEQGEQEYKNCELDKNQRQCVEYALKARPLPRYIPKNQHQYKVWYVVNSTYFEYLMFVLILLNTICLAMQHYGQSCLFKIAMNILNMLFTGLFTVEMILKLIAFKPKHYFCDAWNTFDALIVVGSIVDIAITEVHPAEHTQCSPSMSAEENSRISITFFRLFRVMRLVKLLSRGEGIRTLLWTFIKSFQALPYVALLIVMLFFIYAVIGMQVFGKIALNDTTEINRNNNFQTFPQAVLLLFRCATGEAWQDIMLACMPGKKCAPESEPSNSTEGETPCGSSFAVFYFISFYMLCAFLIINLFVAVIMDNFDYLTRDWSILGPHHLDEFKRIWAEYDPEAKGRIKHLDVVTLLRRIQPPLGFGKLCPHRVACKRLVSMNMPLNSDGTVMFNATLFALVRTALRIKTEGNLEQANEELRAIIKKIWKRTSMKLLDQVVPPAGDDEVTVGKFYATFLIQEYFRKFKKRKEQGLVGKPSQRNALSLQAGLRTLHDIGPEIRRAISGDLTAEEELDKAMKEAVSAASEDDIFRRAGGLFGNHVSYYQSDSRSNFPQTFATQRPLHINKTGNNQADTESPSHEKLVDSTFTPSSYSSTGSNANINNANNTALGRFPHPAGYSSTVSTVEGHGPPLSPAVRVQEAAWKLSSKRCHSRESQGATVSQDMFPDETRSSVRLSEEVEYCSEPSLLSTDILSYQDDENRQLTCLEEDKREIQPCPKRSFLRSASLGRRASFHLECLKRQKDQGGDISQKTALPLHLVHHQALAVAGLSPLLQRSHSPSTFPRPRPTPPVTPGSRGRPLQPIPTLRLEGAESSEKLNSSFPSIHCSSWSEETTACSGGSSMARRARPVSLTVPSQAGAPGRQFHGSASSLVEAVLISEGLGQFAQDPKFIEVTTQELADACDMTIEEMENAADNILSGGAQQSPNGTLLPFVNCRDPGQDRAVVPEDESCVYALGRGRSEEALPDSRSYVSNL
Method in brief: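 Cardiomyocytes from male Sprague-Dawley rats, isolated by Langendorff perfusion and stored frozen (200 μg per tube). Incubated with 5 nM [3H]diltiazem and test ligand (0.1 nM-100 μM) in 50 mM Tris pH 7.4, 25 °C, 90 min. Bound ligand separated by filtration. Nonspecific binding with 100 μM diltiazem. Triplicates. pIC50 from sigmoidal fit; Ki by Cheng-Prusoff.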

[24] = species on record: Cavia porcellus; assay: Negative chronotropic activity in guinea pig right atrium at 100 uM; format: functional, Cardiac atrium; conditions: in the assay text read “50 uM” for “100 uM”; method in brief: as §3
[25] = species on record: Cavia porcellus; assay: Antagonist activity against calcium channel assessed as inhibition of calcium-induced contraction of potassium ion-depolarized guinea pig ileum longitudinal smooth muscle at 500 uM; format: functional; set-up: scale not given: the % may be the effect or the level left; method in brief: as §5
[26] = species on record: Cavia porcellus; assay: Negative inotropic activity in guinea pig left ventricular papillary muscle at 10 uM; format: functional, Muscle tissue

SMILES: CSC1=NCCCN1S(=O)(=O)c1ccc(Cl)cc1
IC50 [1]: 25.1 µM | EC50 [2]: 1.33 µM | Activity [3]: 92% | Activity [4]: 5% | Activity [5]: 57%

SMILES: O=S(=O)(c1ccc(Cl)cc1)N(Cc1ccsc1)S(=O)(=O)c1ccc(Cl)cc1
Activity [10]: 71% | Activity [11]: 7% | EC50 [2]: 2.55 µM | Activity [5]: 9%

SMILES: CC(C)(C)N(OC(=O)c1ccccc1)C(=O)C(F)(F)F
Activity [12]: 52% | EC50 [2]: 6.13 µM | Activity [24]: 7% | Activity [5]: 10%

SMILES: C[C@H]1CC(=O)[C@](C)(CC(=O)c2ccc(Cl)cc2)C(=O)C1
EC50 [2]: 7.51 µM | Activity [7]: 78% | Activity [4]: 2% | Activity [5]: 16%

SMILES: CO/N=C/c1c(Sc2ccccc2C(=O)OC)nc2sccn12
Activity [6]: 9% | EC50 [2]: 0.9 µM | Activity [7]: 63% | Activity [9]: 13%

More lines, in order of falling EC50 [2], values ahead:

EC50 [2]: 2.28 µM
SMILES: Cc1snc(S(=O)(=O)Cc2c(F)cccc2Cl)c1C#N
Activity [7]: 80% | Activity [9]: 22% | Activity [5]: 23%

EC50 [2]: 1.17 µM
SMILES: C=CCN(CC=C)S(=O)(=O)c1ccc(Cl)cc1
Activity [12]: 98% | Activity [4]: 6% | Activity [5]: 42%

EC50 [2]: 0.91 µM
SMILES: O=C(O)[C@@H]1CCCN1S(=O)(=O)c1ccccc1
Activity [6]: 3% | Activity [7]: 66% | Activity [8]: 22%

EC50 [14]: 0.066 µM | EC50 [2]: 0.4 µM | EC50 [21]: 124 µM
SMILES: CC(=O)c1ccccc1N1C(=O)CSCC1=O
Activity [6]: 5% | Activity [13]: inactive | Activity [25]: 55% | Activity [15]: 6% | Activity [16]: 15% | Activity [19]: 17% | Activity [7]: 61% | Activity [9]: 3% | Activity [22]: 14% | Activity [26]: 89%

EC50 [2]: 0.36 µM
SMILES: O=S(=O)(c1ccc(Br)cc1)N1CCCCCC1
Activity [7]: 91% | Activity [9]: 4% | Activity [5]: 33%

IC50 [13]: 34.5 µM | EC50 [14]: 10.2 µM | EC50 [2]: 0.313 µM | EC50 [21]: 14.2 µM | Ki [23]: 3.02 µM
SMILES: O=S(=O)(c1ccc(Cl)cc1)N(C1CCNCC1)C1CC1
Activity [15]: 13% | Activity [16]: inactive | Activity [17]: 78% | Activity [18]: 89% | Activity [19]: 12% | EC30 [20]: 0.48 µM | Activity [7]: 76% | Activity [9]: 64% | Activity [22]: 12% | Activity [5]: 19%
